Screening data: PubChem, SRMLSC
HUVEC prolif 384 = inhibitors of HUVEC proliferation, primary screen, cell-based, 384-well; AID 648, 2007; CellTiter-Glo luminescence, 72 h; active compounds read low; viability, % at 10 µM (by protocol); actives 1.1% (n = 86,000);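 active = viability at or below 30%; inactive = viability above 30%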
PTEN del growth = growth suppression of PTEN-null HCT116, primary screen, cell-based, CellTiter-Glo. HCT116 PTEN-null viability, 60 h; active compounds read low. viability, % at 10 µM. actives 1.2% (n = 140,000). AID 827, 2007;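 active = viability at or below a set limit, 4 SD under the median of all tested compounds, cut at about 3.7% in these data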;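 also: PTEN knockout HCT116 line with beta catenin targeted HCT116 as companion control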
H69AR inhibit = proliferation blockers of H69AR lung cancer cells, primary screen, cell-based, human, 86K library. viability, % at 10 µM. actives 6% (n = 85,000). H69AR lung tumor viability, ATP luminescence, 72 h; active compounds read low;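 active = viability at or below 40%; inactive = viability above 40%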;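 also: multidrug resistant small cell line overexpressing MRP-1 efflux transporter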
bCat KO growth = primary screen for growth suppressors in beta-catenin knockout HCT116 cells (colon tumor, human); viability, % at 10 µM; HCT116 beta-catenin knockout viability, CellTiter-Glo, 60 h; active compounds read low; actives 1.5% (n = 140,000); AID 818, 2007;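 active = viability at or under a set limit, the compound median less 4 SD, cut at about 6% in these data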
Lung fibro prol = antiproliferative effect on LL 47 fibroblasts – human, LL 47 cells, CellTiter-Glo luminescence, primary screen. viability, % at 10 µM. actives 1.1% (n = 85,000). LL 47 human lung fibroblast viability, ATP luminescence; active compounds read low;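 active = viability at or below 50% in the single dose screen; inactive = viability above 50%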;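 also: compound exposure lasted 72 h before the ATP readout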
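Material: Human LL 47 lung fibroblast cells | Input: 1,150 cells/well | Buffer or medium: IMEM plus 15% FBS | Compound dosing: 0.1% DMSO in all compound wells | Times: Overnight cell rest, 72 h compound treatment at 37 °C | Signal: CellTiter-Glo luminescence measuring cellular ATP | Measure: % viability versus median cells-only luminescence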
Large screens that a line does not name were inactive. Only a selection was taken, and hits are over-represented in it overall.

O=C(Nc1ccc(Cl)cc1)/C(=C/c1cccc(O)c1)c1nc2ccccc2s1	PTEN del growth 1.9, bCat KO growth 2.2 (no result: HUVEC prolif 384, H69AR inhibit, Lung fibro prol)
O=c1[nH]cc(COCc2ccccc2)c(=O)[nH]1	bCat KO growth 2.6
O=C(c1ccc([N+](=O)[O-])cc1)N(Cc1ccc(Br)cc1)N1C(=O)CCCC1=O	none
CCOC(=O)c1c(C)oc2c1c(C(c1cccnc1)N1CCN(C)CC1)c(O)c1ccccc12 (configuration not stated)	HUVEC prolif 384 8.4, H69AR inhibit 2.1 (no result: PTEN del growth, bCat KO growth)
CCOC(=O)c1nnc(-c2ccccc2)nc1NCc1ccc(Cl)cc1	none (no result: HUVEC prolif 384, H69AR inhibit, Lung fibro prol)
Cc1nn(Cc2ccccc2)c(Cl)c1/C=N/NC(=O)CNc1cccc(C(F)(F)F)c1	none (no result: HUVEC prolif 384, H69AR inhibit, Lung fibro prol)
COc1ccccc1NC(=O)c1cc2ccc(O)cc2o/c1=N\O	H69AR inhibit 35.5
O=C(CN1CCN(S(=O)(=O)c2cc(Cl)ccc2Cl)CC1)Nc1ccc2c(c1)OCCO2	H69AR inhibit 35
CCN(CC)S(=O)(=O)c1ccc(NC(=O)CC(NC(C)=O)c2ccccc2)cc1 (configuration not stated)	none
CCSc1nc(N)c(C#N)c(-c2ccccc2Cl)c1C#N	H69AR inhibit 37
OC1C2(Cc3ccccc3)CN3CCN(C2)CC1(Cc1ccccc1)C3 (configuration not stated)	none
COc1cc(C2C(C#N)=C(N)Oc3c2oc(CO)cc3=O)cc(OC)c1OC (configuration not stated)	none
N/C(Cc1ccc(Cl)cc1Cl)=N\OC(=O)Cc1ccc(Cl)cc1	none (no result: HUVEC prolif 384, H69AR inhibit, Lung fibro prol)
Brc1ccc(Nc2nc3ccccc3n3nnnc23)cc1	H69AR inhibit 35.8
O=S(=O)(Nc1ccc(N2CCCCC2)cc1)c1ccc(F)c(F)c1	none (no result: HUVEC prolif 384, H69AR inhibit, Lung fibro prol)
O=C(Nc1ccc(-c2nc3cc(Cl)ccc3o2)cc1)C1CCCO1 (configuration not stated)	H69AR inhibit 33
COc1ccc(NS(=O)(=O)c2cc(NC(=O)[C@@H](NC(=O)c3ccccc3)C(C)C)ccc2C)cc1	none (no result: HUVEC prolif 384, H69AR inhibit, Lung fibro prol)
COc1cc(NC(=O)Nc2ccccc2)c(OC)cc1NC(=O)CN1CCCCC1	HUVEC prolif 384 12
Cc1nc2c(C(=O)NCCC(C)C)c[nH]n2c(=O)c1Cc1ccccc1F	HUVEC prolif 384 12
CC(=O)OCCCN1c2ccccc2Nc2nnc(-c3ccccc3)cc21	H69AR inhibit 39
COC(=O)c1ccsc1NC(=O)CN1CCN(Cc2ccc3c(c2)OCO3)CC1	none (no result: HUVEC prolif 384, H69AR inhibit, Lung fibro prol)
CS(=O)(=O)c1ncc(Cl)c(C(=O)Nc2ccc(N3CCOCC3)cc2)n1	H69AR inhibit 0.2 (no result: Lung fibro prol)
O=C(O)COc1ccc(/C=N/n2cnc3scc(-c4cccs4)c3c2=O)cc1	none (no result: HUVEC prolif 384, H69AR inhibit, Lung fibro prol)
CCOC(=O)C1=C(N)Oc2c(c(=O)[nH]c3ccccc23)C1c1ccccc1 (configuration not stated)	H69AR inhibit 13
COC(=O)c1ccccc1NC(=O)CCc1ccccc1	none (no result: HUVEC prolif 384, H69AR inhibit, Lung fibro prol)
CCCOC(=O)c1cccc(Nc2nc(-c3cccnc3)nc3ccccc23)c1	PTEN del growth 3.6 (no result: HUVEC prolif 384, H69AR inhibit, Lung fibro prol)
CCOC(=O)c1ccc(CC(=O)c2ccc(O)cc2O)o1	none
COc1ccc(/C(N)=N/OC(=O)c2cccc([N+](=O)[O-])c2C)cc1OC	H69AR inhibit 36
COc1ccccc1-c1c(C)nn2c(N3CCC4(CC3)OCCO4)cc(C)nc12	none
CCCN1C=CC(=C2C(=O)c3ccccc3C2=O)C=C1	none
COc1ccc(/C(N)=N/O)cc1O	none (no result: HUVEC prolif 384, H69AR inhibit, Lung fibro prol)
CCCCN(CCCC)CC(O)COc1ccccc1Br (configuration not stated)	none (no result: HUVEC prolif 384, H69AR inhibit, Lung fibro prol)
COC(=O)c1ccc(CSc2nc(N3CCOCC3)c3c(c2C#N)CC(C)(C)OC3)o1	H69AR inhibit 32
Cc1occc1C(=O)Nc1sc2c(c1C(N)=O)CCC(C(C)(C)C)C2 (configuration not stated)	none
C#CCn1c(=NC(=O)c2ccc(Br)s2)sc2cccc(OC)c21	H69AR inhibit 2.6, Lung fibro prol 38
CCCCN(CC)CCCNC(=S)Nc1ccc2nc3n(c(=O)c2c1)CCCCC3	none (no result: HUVEC prolif 384, H69AR inhibit, Lung fibro prol)
Cc1ccc(/C=C/C(=O)c2nc3ccccc3[nH]2)cc1	PTEN del growth 2.7, bCat KO growth 2.5 (no result: HUVEC prolif 384, H69AR inhibit, Lung fibro prol)
CCCCCC/C(=N/O)c1ccccn1	HUVEC prolif 384 28, H69AR inhibit 25, bCat KO growth 4.2
O=C(c1cn(-c2ccccc2)nc1-c1cccs1)N1CCOCC1	none
CC1CCC(NC(=O)C2CCC(CNS(=O)(=O)c3cccc4nsnc34)CC2)CC1 (configuration not stated)	H69AR inhibit 17.2
O=C(Cn1c2ccccc2c(=O)c2ccccc21)N/N=C/c1cc([N+](=O)[O-])ccc1N1CCCCCC1	none (no result: HUVEC prolif 384, H69AR inhibit, Lung fibro prol)
COc1ccccc1OCc1nc2c3c(-c4ccccc4)c(-c4ccccc4)oc3ncn2n1	H69AR inhibit 25 (no result: PTEN del growth, bCat KO growth)
COc1cccc(-c2nnc(NC(=O)c3ccc(S(=O)(=O)N4CCOCC4)cc3)o2)c1	HUVEC prolif 384 15, H69AR inhibit 20
COc1ccccc1NC(=O)c1cc2ccccc2o/c1=N\O	PTEN del growth 2.7, bCat KO growth 4.5
Cc1ccc(Cl)cc1N1CCN(C(=O)C2CCN(S(=O)(=O)c3c(C)nn(C)c3C)CC2)CC1	H69AR inhibit 25
CCOC(=O)CN1C(=O)C2Cc3ccccc3CN2C1=S (configuration not stated)	none (no result: HUVEC prolif 384, H69AR inhibit, Lung fibro prol)
Fc1ccc(-c2ccc(/C=N\n3cnnc3)o2)cc1Cl	none (no result: HUVEC prolif 384, H69AR inhibit, Lung fibro prol)
CC1=CC(C)(C)n2c(O)c(C3=NC(=S)NC3=O)c3cc(OC(=O)c4cccc5ccccc45)cc1c32	PTEN del growth 0.9, bCat KO growth 1.8 (no result: HUVEC prolif 384, H69AR inhibit, Lung fibro prol)
Oc1ccc(-c2nnc(SCC3CCCCC3)o2)cc1	H69AR inhibit 35
O=c1/c(=C/c2ccc([N+](=O)[O-])cc2)sc2n1CCCN=2	bCat KO growth 2.1 (no result: HUVEC prolif 384, H69AR inhibit, Lung fibro prol)
COc1ccc(-c2noc(-c3ccc(Br)o3)n2)cc1OC	HUVEC prolif 384 29
Cc1ccc(Cl)cc1N1CCN(C(=O)C2CCN(S(=O)(=O)c3cccnc3)CC2)CC1	none
O=C1/C(=C/c2cccc([N+](=O)[O-])c2)CCc2ccccc21	PTEN del growth 2.0, bCat KO growth 3.2 (no result: HUVEC prolif 384, H69AR inhibit, Lung fibro prol)
CCOC(=O)c1c(C)oc2c1c1c(c3ccccc32)OCN(Cc2cccnc2)C1	H69AR inhibit 12
Cc1ccc(Cl)cc1N1CCN(CC(=O)Nc2ccc(CN3CCCCC3)cc2)CC1	HUVEC prolif 384 8.2, H69AR inhibit 2.9, Lung fibro prol 27.5
CN1C(=O)C(c2nnc(Nc3cccc4ccccc34)s2)C2CC1(C)Oc1ccccc12 (configuration not stated)	none (no result: HUVEC prolif 384, H69AR inhibit, Lung fibro prol)
COc1cccc(N2CCN(c3ncnc4c3[nH]c3ccccc34)CC2C)c1 (configuration not stated)	bCat KO growth 4.7 (no result: HUVEC prolif 384, H69AR inhibit, Lung fibro prol)
COc1ccc(S(=O)(=O)N(CC(=O)N/N=C/c2cccs2)c2cc(C)cc(C)c2)cc1OC	none (no result: HUVEC prolif 384, H69AR inhibit, Lung fibro prol)
CC(=O)n1c2ccccc2c2ccccc21	none (no result: HUVEC prolif 384, H69AR inhibit, Lung fibro prol)
Nc1nc2ccccc2n1/N=C/c1ccc([N+](=O)[O-])s1	PTEN del growth 2.6, bCat KO growth 3.5 (no result: HUVEC prolif 384, H69AR inhibit, Lung fibro prol)
Cc1cccn2c(=O)c(/C=C(\C#N)S(=O)(=O)c3ccccc3)c(Oc3ccc(Cl)cc3)nc12	PTEN del growth 2.2, bCat KO growth 3.6 (no result: HUVEC prolif 384, H69AR inhibit, Lung fibro prol)
